T cruzi growth-1 – blocks T. cruzi growth in NIH3T3 culture. T. cruzi beta-gal in NIH3T3, GalScreen luminescence, 90 h. inhibition, % at 8.34 µM. actives 5.9% (n = 77,000). AID 624255;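 active = mean inhibition above about 93%, with at least 55% of replicates each passing it, limit read from the data, passing the limit was not always enough; inconclusive = only one of those two conditions holds; inactive = neither condition holds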
GASC1 inh – KDM4C (human) demethylase inhibition. Q9H3R0. GST-KDM4C 2-372, H3K9me3 peptide, LANCE TR-FRET. inhibition, % at 12.5 µM. actives 0.15% (n = 96,000). AID 720574;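 active = mean replicate inhibition above about 25%, with at least 55% of replicates also reaching it, limit read from the data, passing the limit was not always enough; inconclusive = only one of those two conditions met; inactive = neither condition met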
Target sequence (Q9H3R0 2-372 limits assumed): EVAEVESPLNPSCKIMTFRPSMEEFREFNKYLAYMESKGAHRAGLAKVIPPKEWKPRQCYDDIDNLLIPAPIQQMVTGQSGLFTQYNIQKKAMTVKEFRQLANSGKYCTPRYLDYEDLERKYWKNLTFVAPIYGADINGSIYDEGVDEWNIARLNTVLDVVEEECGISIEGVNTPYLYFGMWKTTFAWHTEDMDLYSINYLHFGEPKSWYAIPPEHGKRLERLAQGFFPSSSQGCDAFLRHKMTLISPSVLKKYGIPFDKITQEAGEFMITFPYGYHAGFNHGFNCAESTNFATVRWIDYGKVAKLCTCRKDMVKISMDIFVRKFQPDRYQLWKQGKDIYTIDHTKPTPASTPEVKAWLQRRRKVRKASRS
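System – N-terminal GST-fused human GASC-1 (KDM4C) fragment, residues 2-372 · Input – enzyme final amount 10 nM · Technique – LANCE TR-FRET, Eu antibody, ULight-streptavidin, EDTA, ex 340 nm, em 618/671 nm · Medium – HEPES buffer, pH 7.5, plus ascorbate · Incubation – enzyme reaction 30 min, then detection 60 min, both room temperature · Reagent – H3K9me3 peptide with Fe(II)/2OG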
Pf Dd2 inh – P. falciparum Dd2 growth inhibition. activity change, % at 10 µM. AID 1159554. SYBR Green, 72 h; hits give low values. actives 2.3% (n = 94,000); in the data active = activity change below about -80%; inconclusive = no clear call, values can overlap the other calls
IDH1 R132H inh – blocks human IDH1 R132H reductase activity; O75874; diaphorase/resazurin fluorescence, 60 min; inhibition, % at 10 µM; actives 0.18% (n = 70,000); AID 624101; in the data active = inhibition above about 34%; inconclusive = no clear call, values can overlap the other calls; inactive = below about 11%;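 note: 0% = DMSO and 100% = no enzyme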
T cruzi growth-2 – inhibitors of T. cruzi proliferation | shares compounds with T cruzi growth-1 | T. cruzi beta-gal in NIH3T3, GalScreen luminescence, 90 h | inhibition, % at 8.35 µM | actives 72% (n = 5,600);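 active = mean replicate inhibition above about 95% and at least 55% of replicates individually reaching it, limit read from the data; inconclusive = only one of the two criteria is met; inactive = neither criterion is met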
T cruzi growth-3 – blocks T. cruzi growth in NIH3T3 host cells | shares compounds with T cruzi growth-1 | T. cruzi beta-gal in NIH3T3, GalScreen luminescence, 90 h | inhibition, % at 2.09 µM | actives 21% (n = 5,600);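 active = mean inhibition above about 95%, with at least 55% of replicates also reaching it, limit read from the data; inconclusive = meets just one of the two conditions; inactive = meets neither condition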;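 note: plate controls were neutral control median for no effect and positive control median for full effect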
3T3 cytotox – kills mouse NIH/3T3 fibroblasts; shares compounds with T cruzi growth-1; NIH/3T3 viability, CellTiter-Glo ATP luminescence, 90 h; cytotoxicity (signal decrease), % at 8.35 µM; actives 14% (n = 5,600); AID 651742;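 active = mean signal decrease across replicates above about 35% based on untreated-well scatter, with enough replicates individually passing, limit read from the data; inconclusive = no rule stated though some were filed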;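 note: 0% = median of neutral control wells and 100% = median of positive control wells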
NIH3T3 tox 2 – cytotoxicity in mouse NIH/3T3 fibroblasts; inhibition, % at 24.9 µM; NIH/3T3 viability, CellTiter-Glo ATP luminescence, 90 h; actives 56% (n = 5,600); shares compounds with T cruzi growth-1;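 active = mean loss of cell viability signal at or above a set limit, and enough replicates individually reaching it; inconclusive = meets only the mean limit or only the replicate share; inactive = meets neither condition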;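 note: 0% = median of neutral control wells and 100% = median of positive control wells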
* = called active by the depositor; ? = inconclusive; . = no result given; ! = repeats disagree. Only some compounds are listed: those with a hit (about 5.9% of all), similar ones and a draw of the others.

SMILES	T cruzi growth-1	GASC1 inh	Pf Dd2 inh	IDH1 R132H inh	T cruzi growth-2	T cruzi growth-3	3T3 cytotox	NIH3T3 tox 2
CCOC(=O)c1c(C)[nH]c2ccc3c(c12)CN1CCc2cc(OC)ccc2C1O3 (stereo unspecified)	.	.	.	-4.2	.	.	.	.
CCOC(=O)COc1cccc(-c2nc3ccccc3s2)c1	.	.	.	0.0	.	.	.	.
C#CCN1C(=O)C(O)(CC(=O)c2ccc(C)o2)c2ccccc21 (stereo unspecified)	.	.	.	0.2	.	.	.	.
COc1ccc(C#Cc2cnc3c(c2)C(=O)N([C@H](C)CO)C[C@@H](C)[C@@H](CN(C)C(=O)Nc2cccc(OC)c2)O3)cc1	?	-2.7	-66.0	-7.1	109.8*	82.5	-19.0	12.9
COc1ccc(NC(=S)N2CCN(Cc3c(C)nn(C)c3C)CC2)cc1OC	.	.	.	-0.9	.	.	.	.
C[C@@H]1CN([C@@H](C)CO)C(=O)c2cccc(NC(=O)Nc3ccc(C(F)(F)F)cc3)c2O[C@H]1CN(C)Cc1ccc(Cl)c(Cl)c1	129.7*	-0.6	-12.7	0.6	102.5*	115.9*	38.8*	89.0*
COc1ccc(Br)c(/C=N/NC(=O)c2ccc(C(=O)NO)cc2)c1	.	.	.	0.3	.	.	.	.
COc1ccc2c3c([nH]c2c1)[C@H](CO)N(Cc1ccccc1)CC31CCN(S(=O)(=O)c2ccc(C)cc2)CC1	.	0.1	-54.0	.	.	.	.	.
COc1ccc2c3c(n(C)c2c1)[C@@H](CO)N(C(=O)Nc1ccc(F)cc1)CC31CN(S(=O)(=O)c2cccc(C)c2)C1	.	-0.4	-27.5	.	.	.	.	.
C[C@@H]1CCCCO[C@@H](CN(C)CC2CCCCC2)[C@@H](C)CN([C@@H](C)CO)C(=O)c2cc(NS(C)(=O)=O)ccc2O1	104.3*	-0.2	-20.3	3.1	58.6	-2.7	0.5	-18.6
CNC[C@H]1[C@@H](c2ccccc2)[C@@H](CO)N1C(=O)Nc1cccc(OC)c1	32.6	-5.0	-7.0	.	.	.	.	.
Cc1ccc2nc(-c3cccc(NC(=O)COc4ccccc4)c3C)oc2c1	.	.	.	0.1	.	.	.	.
COc1ccccc1C#Cc1ccc2c(c1)O[C@H](CN(C)Cc1ccncc1)[C@H](C)CN([C@H](C)CO)S2(=O)=O	112.4*	-1.3	-64.2	0.0	104.4*	83.6	27.6	7.4
C[C@H]1CN([C@@H](C)CO)S(=O)(=O)c2ccc(Br)cc2O[C@H]1CN(C)S(=O)(=O)c1ccccc1F	73.5	1.4	-45.2	.	.	.	.	.
C[C@@H]1CN([C@H](C)CO)S(=O)(=O)c2ccc(-c3ccncc3)cc2O[C@@H]1CN(C)C(=O)c1cccc(F)c1	104.3*	0.5	-21.1	0.7	88.9	53.8	9.2	55.2*
O=C(Nc1ccc(I)cc1C(=O)NCc1cccnc1)c1ccccc1Cl	.	.	.	0.6	.	.	.	.
CCCNC(=O)N1[C@H](CO)[C@H](c2ccc(C3=CCCCC3)cc2)[C@@H]1C#N	56.4	1.8	0.0	-0.1	.	.	.	.
C[C@H](CO)N1C[C@H](C)[C@@H](CN(C)Cc2ccccc2)Oc2ncc(C#CCc3ccccc3)cc2C1=O	.	1.9	-73.4	.	.	.	.	.
C[C@@H]1CN([C@H](C)CO)S(=O)(=O)c2ccc(C3=CCCC3)cc2O[C@@H]1CN(C)C(=O)Nc1ccc2c(c1)OCO2	76.3	-0.5	-19.7	0.4	.	.	.	.
O=S(=O)(c1ccccc1)N1CCCCN2[C@H](CO)[C@H](c3ccc(C#CC4CCCC4)cc3)[C@@H]2C1	72.8	0.7	-6.6	.	.	.	.	.
CCn1c(SCC(=O)Nc2ccc3c(c2)OCCO3)nnc1-c1cccc(Cl)c1	.	.	.	0.1	.	.	.	.
COc1ccc(S(=O)(=O)N(C)C[C@@H]2Oc3cc(C#CC4CCCCC4)ccc3S(=O)(=O)N([C@H](C)CO)C[C@@H]2C)cc1	79.1	-0.2	-75.8	.	.	.	.	.
C[C@@H]1CCCCO[C@H](CN(C)S(=O)(=O)c2ccccc2)[C@H](C)CN([C@H](C)CO)C(=O)c2cc(NS(=O)(=O)c3ccc(Cl)cc3)ccc2O1	116.9*	-1.8	-36.1	1.7	99.5*	102.0*	17.2	4.4
Cc1sc(NC(=O)c2cc(-c3cccnc3)nc3ccc(Cl)cc23)c(C(N)=O)c1-c1ccccc1	.	.	.	0.4	.	.	.	.
